We go through two compounds from ChEMBL document CHEMBL3352534, “A prodrug strategy for the oral delivery of a poorly soluble HCV NS5B thumb pocket 1 polymerase inhibitor using self-emulsifying drug delivery systems (SEDDS)” (Bioorg Med Chem Lett, 2015).

The structures appear in SMILES notation.

Data set [1] has as its system Rattus norvegicus. The data set can be described thus: Total clearance in rat assessed as (E)-3-(4-(1-(2-(5-chloropyrimidin-2-yl)-3-cyclopentyl-1-methyl-1H-indole-6-carboxamido)cyclobutanecarboxamido)-2-ethoxyphenyl)acrylic acid at 2 mg/kg, iv. The settings on record: in vivo.
The subject of data set [2] is Rattus norvegicus. As to the kind of experiment: AUC in rat plasma assessed as (E)-3-(4-(1-(2-(5-chloropyrimidin-2-yl)-3-cyclopentyl-1-methyl-1H-indole-6-carboxamido)cyclobutanecarboxamido)-2-ethoxyphenyl)acrylic acid at 10 mg/kg, po using 10.6% PEG400, 5.4% Cremophor EL, 2.6% Labrasol, 1.4% Capmul MCM in water (80%) vehicle. In kind it is ADME, organism-based. Details: dose 10 mg/kg, route oral. The note with it: in vivo. Put shortly:
(§1)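 Fasted rats were given a single 10 mg/kg oral dose, with n = 3 per dose and route. Plasma was extracted by solid-phase extraction. Analysis used HPLC with diode-array UV (200–400 nm, peak height at best S/N) or LC/MS. Calibration standards were made in blank plasma, with LOQ 7–14 ng/mL. Parameters came from noncompartmental analysis.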

Data set [3] is described as follows: Permeability across human Caco2 cells. In kind it is ADME, cell-based. The settings on record: Caco-2. A general note: Caco-2 cells form a polarised layer with tight junctions and transporters.
Data set [4] has as its system Rattus norvegicus. As to the kind of experiment: AUC in rat assessed as (E)-3-(4-(1-(2-(5-chloropyrimidin-2-yl)-3-cyclopentyl-1-methyl-1H-indole-6-carboxamido)cyclobutanecarboxamido)-2-ethoxyphenyl)acrylic acid at 2 mg/kg, iv. The class given is ADME, organism-based, Plasma. Details: dose 2 mg/kg, route intravenous. The note with it: in vivo. Summed up:
(§2)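 Overnight-fasted rats received 2 mg/kg IV in 70% PEG400:30% water, n = 3. Plasma parent drug was quantified after solid-phase extraction by HPLC-UV or LC/MS against blank-plasma calibration standards (LOQ 7–14 ng/mL). Noncompartmental analysis gave the PK parameters.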

Data set [5] has as its system Canis familiaris. As to the kind of experiment: AUC in dog assessed as (E)-3-(4-(1-(2-(5-chloropyrimidin-2-yl)-3-cyclopentyl-1-methyl-1H-indole-6-carboxamido)cyclobutanecarboxamido)-2-ethoxyphenyl)acrylic acid at 10 mg/kg using 10.6% PEG400, 5.4% Cremophor EL, 2.6% Labrasol, 1.4% Capmul MCM in water (80%) vehicle. In kind it is ADME, organism-based, Canis lupus familiaris, Plasma. Details: dose 10 mg/kg. The note with it: in vivo.

Data set [6] concerns Rhesus monkey. As to the kind of experiment: AUC in monkey assessed as (E)-3-(4-(1-(2-(5-chloropyrimidin-2-yl)-3-cyclopentyl-1-methyl-1H-indole-6-carboxamido)cyclobutanecarboxamido)-2-ethoxyphenyl)acrylic acid at 10 mg/kg using 10.6% PEG400, 5.4% Cremophor EL, 2.6% Labrasol, 1.4% Capmul MCM in water (80%) vehicle. In kind it is ADME, organism-based, Macaca mulatta, Plasma. Details: dose 10 mg/kg. The settings on record: in vivo.

Data set [7] concerns Rattus norvegicus. As to the kind of experiment: AUC in rat assessed as (E)-3-(4-(1-(2-(5-chloropyrimidin-2-yl)-3-cyclopentyl-1-methyl-1H-indole-6-carboxamido)cyclobutanecarboxamido)-2-ethoxyphenyl)acrylic acid at 10 mg/kg, po using 10.6% PEG400, 5.4% Cremophor EL, 2.6% Labrasol, 1.4% Capmul MCM in water (80%) vehicle. In kind it is ADME, organism-based, Plasma. Details: dose 10 mg/kg, route oral. The settings on record: in vivo. Put shortly:
as §1

Data set [8] has as its system Rattus norvegicus. As to the kind of experiment: Cmax in rat plasma assessed as (E)-3-(4-(1-(2-(5-chloropyrimidin-2-yl)-3-cyclopentyl-1-methyl-1H-indole-6-carboxamido)cyclobutanecarboxamido)-2-ethoxyphenyl)acrylic acid at 10 mg/kg, po using 0.5% Methyl cellulose, 0.3% Tween-80, 1% N-methylpyrrolidone in water vehicle. The settings on record: in vivo. Details: dose 10 mg/kg, route oral. The class given is ADME, organism-based. Summed up:
as §1

Data set [9] has as its system Rattus norvegicus. The data set can be described thus: Cmax in rat plasma assessed as (E)-3-(4-(1-(2-(5-chloropyrimidin-2-yl)-3-cyclopentyl-1-methyl-1H-indole-6-carboxamido)cyclobutanecarboxamido)-2-ethoxyphenyl)acrylic acid at 10 mg/kg, po using 10.6% PEG400, 5.4% Cremophor EL, 2.6% Labrasol, 1.4% Capmul MCM in water (80%) vehicle. In kind it is ADME, organism-based. Details: dose 10 mg/kg, route oral. The settings on record: in vivo. Summed up:
as §1

Data set [10] relates to Rattus norvegicus. The data set can be described thus: AUC in rat plasma assessed as (E)-3-(4-(1-(2-(5-chloropyrimidin-2-yl)-3-cyclopentyl-1-methyl-1H-indole-6-carboxamido)cyclobutanecarboxamido)-2-ethoxyphenyl)acrylic acid at 10 mg/kg, po using 0.5% Methyl cellulose, 0.3% Tween-80, 1% N-methylpyrrolidone in water vehicle. In kind it is ADME, organism-based. Details: dose 10 mg/kg, route oral. The note with it: in vivo. Summed up:
as §1

Data set [11] has as its system Rattus norvegicus. The data set can be described thus: Mean residence time in rat assessed as (E)-3-(4-(1-(2-(5-chloropyrimidin-2-yl)-3-cyclopentyl-1-methyl-1H-indole-6-carboxamido)cyclobutanecarboxamido)-2-ethoxyphenyl)acrylic acid at 2 mg/kg, iv. In kind it is ADME, organism-based. Details: dose 2 mg/kg, route intravenous. The settings on record: in vivo. Summed up:
as §2

The nature of data set [12]: Prodrug solubility in Labrasol. In kind it is ADME.
Data set [13] is described as follows: Prodrug solubility in PEG400. In kind it is ADME.
Data set [14] has as its system Rhesus monkey. As to the kind of experiment: Oral bioavailability in monkey assessed as (E)-3-(4-(1-(2-(5-chloropyrimidin-2-yl)-3-cyclopentyl-1-methyl-1H-indole-6-carboxamido)cyclobutanecarboxamido)-2-ethoxyphenyl)acrylic acid at 10 mg/kg using 10.6% PEG400, 5.4% Cremophor EL, 2.6% Labrasol, 1.4% Capmul MCM in water (80%) vehicle. The class given is ADME, organism-based, Macaca mulatta. The settings on record: in vivo.

A short description of data set [15]: Prodrug solubility in capmul. In kind it is ADME.
The nature of data set [16]: AUC in dog at 10 mg/kg, po using 10.6% PEG400, 5.4% Cremophor EL, 2.6% Labrasol, 1.4% Capmul MCM in water (80%) vehicle. In kind it is ADME, organism-based, Canis lupus familiaris. Details: dose 10 mg/kg, route oral. The settings on record: plasma.
A short description of data set [17]: Cmax in rat plasma at 10 mg/kg, po using 10.6% PEG400, 5.4% Cremophor EL, 2.6% Labrasol, 1.4% Capmul MCM in water (80%) vehicle. In kind it is ADME, organism-based. The settings on record: plasma. Details: dose 10 mg/kg, route oral. Put shortly:
as §1

The nature of data set [18]: Prodrug solubility in solutol. The class given is ADME.
Data set [19] has as its system Rattus norvegicus. The data set can be described thus: Volume of distribution at steady state in rat assessed as (E)-3-(4-(1-(2-(5-chloropyrimidin-2-yl)-3-cyclopentyl-1-methyl-1H-indole-6-carboxamido)cyclobutanecarboxamido)-2-ethoxyphenyl)acrylic acid at 2 mg/kg, iv. The class given is ADME, organism-based. Details: dose 2 mg/kg, route intravenous. The settings on record: in vivo. Summed up:
as §2

Data set [20] concerns Plasma. The data set can be described thus: Prodrug conversion in rat plasma assessed as half life. The class given is ADME, cell-free. Put shortly: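 Rat plasma (from centrifuged whole blood) was incubated with 2 µM compound at 37 °C. Samples were quenched 1:3 with acetonitrile/methanol 1:1, centrifuged and analysed by HPLC-PDA. Half-life was taken as 0.693/first-order rate of loss of the starting compound.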

Data set [21] deals with Rattus norvegicus. The data set can be described thus: Half life in rat assessed as (E)-3-(4-(1-(2-(5-chloropyrimidin-2-yl)-3-cyclopentyl-1-methyl-1H-indole-6-carboxamido)cyclobutanecarboxamido)-2-ethoxyphenyl)acrylic acid at 2 mg/kg, iv. The class given is ADME, organism-based. Details: dose 2 mg/kg, route intravenous. The note with it: in vivo. Summed up:
as §2

For data set [22], the system named is Rattus norvegicus. The data set can be described thus: Oral bioavailability in rat assessed as (E)-3-(4-(1-(2-(5-chloropyrimidin-2-yl)-3-cyclopentyl-1-methyl-1H-indole-6-carboxamido)cyclobutanecarboxamido)-2-ethoxyphenyl)acrylic acid at 10 mg/kg using 10.6% PEG400, 5.4% Cremophor EL, 2.6% Labrasol, 1.4% Capmul MCM in water (80%) vehicle. In kind it is ADME, organism-based. The settings on record: in vivo.

In data set [23] the test system is Canis familiaris. As to the kind of experiment: Oral bioavailability in dog assessed as (E)-3-(4-(1-(2-(5-chloropyrimidin-2-yl)-3-cyclopentyl-1-methyl-1H-indole-6-carboxamido)cyclobutanecarboxamido)-2-ethoxyphenyl)acrylic acid at 10 mg/kg using 10.6% PEG400, 5.4% Cremophor EL, 2.6% Labrasol, 1.4% Capmul MCM in water (80%) vehicle. In kind it is ADME, organism-based, Canis lupus familiaris. The note with it: in vivo.

Data set [24] has as its system Rattus norvegicus. The data set can be described thus: AUC in rat plasma at 10 mg/kg, po using 10.6% PEG400, 5.4% Cremophor EL, 2.6% Labrasol, 1.4% Capmul MCM in water (80%) vehicle. In kind it is ADME, organism-based. Details: dose 10 mg/kg, route oral. The settings on record: in vivo, BLD = below limit of detection. Summed up: as §1

A word on the AUC: it is concentration integrated over time. Usually Papp stands for the rate of passage across a membrane or cell layer, normalised by area and donor concentration. What is called Cmax is the peak of the concentration-time curve. What is called MRT is a mean duration of stay, worked out from the concentration-time curve. As for `CCOc1cc(NC(=O)C2(NC(=O)c3ccc4c(C5CCCC5)c(-c5ncc(Cl)cn5)n(C)c4c3)CCC2)ccc1/C=C/C(=O)O`, the CL in [1] is 2.6 mL/min/kg. The AUC amounted to 7.5 µM·h in data set [2]; 20.1 µM·h in data set [4]; 76 µM·h in data set [5]; 53 µM·h in data set [6]; 19.3 µM·h in data set [7]; 25.5 µM·h in data set [10]. In data set [3], this compound yielded a Papp of 13 ×10⁻⁶ cm/s. Moreover, the Cmax was 7.4 µM in [8] and 2.1 µM in data set [9]. Moreover, the MRT in data set [11] was found to be 2.5 h.
For orientation: solubility means the concentration that dissolves in the medium under given conditions. The term Vdss denotes a proportionality between amount in the body and measured concentration, not a real space. On to `CCOc1cc(NC(=O)C2(NC(=O)c3ccc4c(C5CCCC5)c(-c5ncc(Cl)cn5)n(C)c4c3)CCC2)ccc1/C=C/C(=O)OCC(=O)N(C)C`, for which the AUC in [2] is 38.5 µM·h; in [16], 0.69 µM·h; in data set [4], 10.5 µM·h; in [5], 11.5 µM·h; in data set [6] it was 26 µM·h; in data set [24], “BLD”. Besides, the solubility in data set [12] is over 200 mg/mL; in data set [13] it was over 200 mg/mL; in data set [15], over 100 mg/mL; in data set [18] it was over 200 mg/mL. In addition, the F turned out to be 35% in data set [14], 38% in [22] and 4% in data set [23]. Besides, the Cmax in data set [17] was found to be 0.02 µM; in [9], 9.2 µM. For the same compound, the Vdss in [19] came out at 0.73 L/kg. The t1/2 was 1.43 h in data set [20] and 2.1 h in data set [21]. Moreover, the MRT in data set [11] came to 2.8 h.
